Screening results as filed in PubChem.
bovine MsrA act: activates bovine MsrA enzyme. purified bovine MsrA, absorbance read-out. activation, % at 10.6 µM. actives 0.3% (n = 360,000). AID 602163; in the data active = activation above about 7.5%;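 also: 0% = vehicle and 100% = reference activator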
UCH37 DUB inh: blocks the human deubiquitinase UCH37; inhibition, % (concentration not given with the values); actives 0.33% (n = 330,000); AID 588478; purified proteasome/UCH37, Ub-AMC cleavage fluorescence;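 active = mean inhibition over replicate wells above about 20%, limit read from the data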;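 also: 0% = compound-free wells with enzyme and 100% = wells lacking proteasome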
Target sequence (Q9Y5K5 whole entry, looked up): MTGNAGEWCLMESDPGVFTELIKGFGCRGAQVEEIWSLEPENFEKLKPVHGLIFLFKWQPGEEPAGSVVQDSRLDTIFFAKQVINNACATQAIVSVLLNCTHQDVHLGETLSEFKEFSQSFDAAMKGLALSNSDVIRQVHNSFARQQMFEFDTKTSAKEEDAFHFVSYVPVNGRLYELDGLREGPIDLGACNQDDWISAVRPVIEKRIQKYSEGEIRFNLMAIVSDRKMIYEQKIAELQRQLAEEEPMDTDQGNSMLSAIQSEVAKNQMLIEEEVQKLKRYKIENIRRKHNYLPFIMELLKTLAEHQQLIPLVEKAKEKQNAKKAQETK
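System: Proteasome-associated human UCH37 deubiquitinase; Input: 0.15 nM proteasome in added enzyme buffer; Also added: Ub-AMC substrate from 1 µM stock; Incubation: 30 min compound-proteasome preincubation then 25 min substrate reaction, room temperature; Detection: fluorescence, ex 355 nm, em 460 nm; Read-out: % inhibition of Ub-AMC cleavage fluorescence; Benchmarks: no-proteasome and no-compound wells.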
aDG glyco up: alpha-DG glycosylation activation; Pro5-aDG cells, alpha-DG glycosylation AlphaScreen (IIH6); 0% Pro5, 100% B10-LARGE cell signal; activation, % at 10 µM; actives 0.22% (n = 360,000);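 active = activation of at least 8% versus controls, or a plate z-score of at least 8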;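 also: Pro5 are CHO cells carrying HIG-tagged alpha-DG that lacks glycosylation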
N-glyco inh: blocks N-linked glycosylation in D54 reporter cells; D54 ERlucT glycosylation luciferase reporter, 24 h; percent of 100 nM tunicamycin response; reporter increase, % at 12.5 µM; actives 0.23% (n = 360,000);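 active = mean luciferase reporter signal, scaled so untreated is 0 and the glycosylation-blocking control 100, at or above a set limit in every replicate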;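 also: luciferase carries N-glycosylation sites so blocking glycosylation raises the light; 0% = median of neutral control wells and 100% = median of 100 nM tunicamycin wells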
MsrA inhibitor: inhibitors of bovine MsrA; inhibition, % at 15.5 µM; purified bovine MsrA, absorbance read-out; AID 651718; actives 0.75% (n = 360,000); in the data active = inhibition above about 4.5%;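 also: 0% = vehicle wells with enzyme and 100% = reference inhibitor wells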
Vif inh: inhibitors of HIV Vif; HEK293T cells, Vif self-association by quenched fluorescence, imaging, 24 h; inhibition, % at 7.49 µM; actives 0.35% (n = 340,000); AID 602346; in the data active = inhibition above about 50%, passing the limit was not always enough
* hit, by the source's call; i = inactive; nt = no result shown. The list is not random: actives were taken first. Their share in the collection is about 1.9%.

SMILES	bovine MsrA act	UCH37 DUB inh	aDG glyco up	N-glyco inh	MsrA inhibitor	Vif inh
NC(=S)N=Nc1c(O)[nH]c2ccc(F)cc12	-2	4	0	5	4.5*	0
Nc1c(C(=O)Nc2ccccc2)sc2nc(-c3cccnc3)ccc12	nt	0	nt	nt	1	nt
COc1ccc(NC(=O)Nc2nnc(C(C)(C)C)s2)cc1	-1	2	0	-1	-1	-11
O=C(O)c1cccc(-n2cccc2/C=C2/NC(=O)N(c3ccc(Cl)cc3)C2=O)c1	-6	27*	0	0	1	3
Cc1ccc2nsnc2c1NC(=O)c1ccc(-c2cc(Cl)ccc2Cl)o1	-3	-13	-1	129*	0	15
Cc1cccc(C=Nn2c(COc3ccccc3)n[nH]c2=S)c1	nt	2	nt	nt	nt	nt
Cc1cc(CN(C)C(=O)CC2C(=O)NCCN2CC(c2ccccc2)c2ccccc2)on1 (stereo unspecified)	-1	-1	0	-2	2	-20
Nc1c(C(=O)NN=Cc2ccc(OCc3ccccc3)cc2)cnn1-c1ccccc1	nt	6	nt	nt	nt	nt
S=C(NCc1ccccc1)Nc1cccc2cnccc12	-2	0	2	1	-1	-8
Cc1ccc(NC(=O)c2nc[nH]c2C(=O)Nc2ccccc2F)cc1	-7	nt	0	5	0	90*
CSc1nnc(CCNS(=O)(=O)c2ccccc2Br)n1C	-3	0	0	2	0	-1
Cn1c(=O)c2[nH]c(N=NN3CCCCC3)nc2n(C)c1=O	-8	22*	0	3	4	23
COc1ccc(C=NNC(=O)C2c3ccccc3-c3ccccc32)cc1	nt	0	nt	nt	nt	nt
CC(C)(C)c1cc[n+](C2=C([O-])c3ccccc3C(=O)/C2=N\S(=O)(=O)c2ccccc2)cc1	1	10	0	2	-1	-6
CCN(CC)CC(C)(C)C(=O)/C=C/c1ccc(/C=C/C(=O)C(C)(C)CN(CC)CC)cc1	2	nt	0	-19	12*	24
CC(C)(C)c1ccc(C(=O)NCCCNC(=O)c2ccco2)cc1	-8	2	0	-1	1	3
O=C(N/N=C/c1ccc([N+](=O)[O-])s1)c1ccccc1Br	3	nt	5.6*	4	3	89*
CC(=O)Nc1ccc(NC(=O)c2ccc(OCc3c(C)noc3C)cc2)cc1	-4	1	0	2	2	60*
CC(=O)Oc1cccc(N2C(=O)c3cccc4c([N+](=O)[O-])ccc(c34)C2=O)c1	-3	-2	0	12	0	118*
O=C(NN=Cc1ccc(Cl)cc1Cl)c1cccc(F)c1	nt	3	nt	nt	nt	nt
O=C(CON=Cc1ccccc1)Nc1c(F)c(F)c(F)c(F)c1F	nt	3	nt	nt	nt	nt
CC(=NN1CCN(c2ccccc2)CC1)c1cccc([N+](=O)[O-])c1	nt	1	nt	nt	nt	nt
COc1cc2c(cc1OC)C(c1ccccc1)N(C(=O)c1ccccc1F)CC2 (stereo unspecified)	-1	7	0	37*	1	0
COc1ccc2sc3cccc(NCCN(C)C)c3c(=O)c2c1	-3	nt	0	140*	-1	2
CCOC(=O)c1c(N=CN(C)C)sc(C=NNc2ccccc2)c1-c1ccccc1Cl	nt	-5	nt	nt	nt	nt
SMILES	bovine MsrA act	UCH37 DUB inh	aDG glyco up	N-glyco inh	MsrA inhibitor	Vif inh
CCOC(=O)c1ccc(N=c2sc(C(=O)OC)cc(=O)n2CCCN2CCOCC2)cc1	-3	6	0	16	2	-11
O=C(NNC(=O)c1ccc[nH]1)Nc1cc(Cl)cc(Cl)c1	-2	2	0	1	0	55*
COc1ccc(C=NNC(=O)Cn2cc(C(F)(F)F)ccc2=O)cc1	nt	1	nt	nt	nt	nt
COc1cccc(-c2cc(C(F)(F)F)nc(-n3cc(C)cn3)n2)c1	-4	-17	0	-2	0	89*
O=C(N/N=C/c1ccc([N+](=O)[O-])s1)c1ccccc1	6	nt	9.5*	1	2	0
O=C(CCc1nc2ccccc2[nH]1)N1CCN(C(=O)c2ccco2)CC1	0	1	0	0	0	-11
Cc1ccc(NC(=O)c2cc(S(=O)(=O)N(C)C)ccc2N2CCCC2)cc1F	-4	4	0	90*	1	-1
COc1ccc(-c2c(-c3cc(OC)c(OC)c(OC)c3)noc2C)cn1	0	2	0	30*	nt	5
